Reference: paper PMC8942385 (Medicinal chemistry research : an international journal for …, 2021)
“Also recorded” adds a separate entry of the source. Read-outs that look alike come from different tables or passages of the source.

How the values were obtained:
[1] = biological target: T1, 5-HT2CR (Homo sapiens, UniProt P28335); assay: PDSP radioligand binding, 5-HT2CR
T1 sequence (P28335 33-458): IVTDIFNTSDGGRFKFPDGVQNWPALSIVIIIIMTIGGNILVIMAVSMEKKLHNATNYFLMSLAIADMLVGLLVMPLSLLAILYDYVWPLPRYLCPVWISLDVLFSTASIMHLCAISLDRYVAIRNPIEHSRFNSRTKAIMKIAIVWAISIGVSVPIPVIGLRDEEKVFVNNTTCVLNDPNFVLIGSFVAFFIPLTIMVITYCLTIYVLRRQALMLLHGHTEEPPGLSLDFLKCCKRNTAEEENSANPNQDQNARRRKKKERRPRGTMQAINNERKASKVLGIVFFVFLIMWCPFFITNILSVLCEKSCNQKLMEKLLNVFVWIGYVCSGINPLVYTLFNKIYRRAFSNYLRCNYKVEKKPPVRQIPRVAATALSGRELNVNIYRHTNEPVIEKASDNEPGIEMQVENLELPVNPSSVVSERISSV

[2] = biological target: NET (Homo sapiens, UniProt P23975); assay: PDSP radioligand binding, NET; settings: for Binding, NET: inhibition threshold class: [3H]Nisoxetine, 10 μM concentration
Sequence of NET (P23975 whole entry): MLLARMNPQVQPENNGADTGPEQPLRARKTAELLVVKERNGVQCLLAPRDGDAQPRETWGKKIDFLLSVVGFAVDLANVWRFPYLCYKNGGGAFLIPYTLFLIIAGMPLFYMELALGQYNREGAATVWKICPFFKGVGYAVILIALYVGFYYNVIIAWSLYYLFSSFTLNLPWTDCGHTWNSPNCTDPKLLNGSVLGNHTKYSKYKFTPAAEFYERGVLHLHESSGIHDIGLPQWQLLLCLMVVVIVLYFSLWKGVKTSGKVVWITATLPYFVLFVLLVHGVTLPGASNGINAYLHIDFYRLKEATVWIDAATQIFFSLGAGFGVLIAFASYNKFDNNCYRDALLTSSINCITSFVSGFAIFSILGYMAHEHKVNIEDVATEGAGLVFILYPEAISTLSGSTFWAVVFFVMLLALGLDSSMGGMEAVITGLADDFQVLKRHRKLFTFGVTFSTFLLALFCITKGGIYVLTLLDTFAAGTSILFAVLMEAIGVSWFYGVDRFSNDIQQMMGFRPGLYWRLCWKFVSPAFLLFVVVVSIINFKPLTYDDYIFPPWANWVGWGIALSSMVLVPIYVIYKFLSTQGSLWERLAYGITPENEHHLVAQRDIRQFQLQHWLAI

[3] = biological target: T2, D4R (Homo sapiens, UniProt P21917); assay: PDSP radioligand binding, D4
T2 sequence (P21917 1-419): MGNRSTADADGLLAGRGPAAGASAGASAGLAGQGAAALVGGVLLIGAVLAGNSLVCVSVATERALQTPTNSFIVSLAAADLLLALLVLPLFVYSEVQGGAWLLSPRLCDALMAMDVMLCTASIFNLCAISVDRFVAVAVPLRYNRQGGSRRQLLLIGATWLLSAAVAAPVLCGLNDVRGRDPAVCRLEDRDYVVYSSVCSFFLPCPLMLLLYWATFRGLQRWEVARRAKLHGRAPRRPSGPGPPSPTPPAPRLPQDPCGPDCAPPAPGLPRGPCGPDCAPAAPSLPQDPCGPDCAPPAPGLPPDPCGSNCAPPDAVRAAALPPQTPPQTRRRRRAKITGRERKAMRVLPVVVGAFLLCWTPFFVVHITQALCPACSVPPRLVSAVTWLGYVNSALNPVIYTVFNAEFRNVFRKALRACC
Outline: (§1)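 Radioligand competition binding run by NIMH-PDSP. Radioligands: [3H]8-OH-DPAT (5-HT1AR), [3H]Ketanserin (5-HT2AR), [3H]LSD (5-HT2BR), [3H]SCH23390 (D1R, D5R), [3H]N-Methylspiperone (D2R, D3R, D4R). […] Ki given as mean ± SEM of at least 3 independent assays, each in triplicate.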

[4] = biological target: D3R (Homo sapiens, UniProt P35462); assay: PDSP radioligand binding, D3; settings: for Ki: Binding affinity constant Ki, D3, [3H]N-Methylspiperone
Outline: as §1

[5] = biological target: T3, 5-HT1AR (Homo sapiens, UniProt P08908); assay: PDSP radioligand binding, 5-HT1AR; settings: [3H]8-OH-DPAT
T3 sequence (P08908 1-422): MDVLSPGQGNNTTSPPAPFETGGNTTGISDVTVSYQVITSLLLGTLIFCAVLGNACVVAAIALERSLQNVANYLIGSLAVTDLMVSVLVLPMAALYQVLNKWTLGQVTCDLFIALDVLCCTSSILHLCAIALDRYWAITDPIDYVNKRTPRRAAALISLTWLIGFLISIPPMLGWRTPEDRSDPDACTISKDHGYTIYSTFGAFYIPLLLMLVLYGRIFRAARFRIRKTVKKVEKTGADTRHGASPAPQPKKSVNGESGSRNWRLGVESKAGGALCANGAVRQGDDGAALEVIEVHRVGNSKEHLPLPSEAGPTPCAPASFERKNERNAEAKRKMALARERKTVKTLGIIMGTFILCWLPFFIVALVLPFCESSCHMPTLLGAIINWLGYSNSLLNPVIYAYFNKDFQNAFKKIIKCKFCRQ
Outline: as §1

[6] = biological target: T4, SERT (Homo sapiens, UniProt P31645); assay: PDSP radioligand binding, SERT; settings: for Binding, SERT: inhibition threshold class: [3H]Citalopram, 10 μM concentration
T4 sequence (P31645 whole entry, species assumed): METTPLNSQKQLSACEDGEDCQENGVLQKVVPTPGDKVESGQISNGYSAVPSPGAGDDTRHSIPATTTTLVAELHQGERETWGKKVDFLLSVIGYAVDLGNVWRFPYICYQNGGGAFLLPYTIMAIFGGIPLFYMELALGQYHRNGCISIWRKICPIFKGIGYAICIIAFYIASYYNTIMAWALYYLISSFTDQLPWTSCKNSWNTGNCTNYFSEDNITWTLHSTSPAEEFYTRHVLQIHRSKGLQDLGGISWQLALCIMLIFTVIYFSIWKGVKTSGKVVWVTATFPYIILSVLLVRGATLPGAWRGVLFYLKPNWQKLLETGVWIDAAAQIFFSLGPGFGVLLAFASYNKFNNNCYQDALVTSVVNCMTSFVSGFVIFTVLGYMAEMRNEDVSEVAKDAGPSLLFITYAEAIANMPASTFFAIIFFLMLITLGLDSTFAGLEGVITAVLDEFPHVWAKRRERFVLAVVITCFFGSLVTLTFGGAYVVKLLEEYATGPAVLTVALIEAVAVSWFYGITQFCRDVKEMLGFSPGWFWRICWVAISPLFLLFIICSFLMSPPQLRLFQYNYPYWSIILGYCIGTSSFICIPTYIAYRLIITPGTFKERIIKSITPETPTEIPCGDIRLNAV

[7] = biological target: T5, 5-HT7R (Homo sapiens, UniProt P34969); assay: PDSP radioligand binding, 5-HT7R
[8] = biological target: D5R (Homo sapiens, UniProt P21918); assay: PDSP radioligand binding, D5; settings: for inhibition at 10 µM: read-out: Binding, D5: inhibition threshold class
Sequence of D5R (P21918 whole entry): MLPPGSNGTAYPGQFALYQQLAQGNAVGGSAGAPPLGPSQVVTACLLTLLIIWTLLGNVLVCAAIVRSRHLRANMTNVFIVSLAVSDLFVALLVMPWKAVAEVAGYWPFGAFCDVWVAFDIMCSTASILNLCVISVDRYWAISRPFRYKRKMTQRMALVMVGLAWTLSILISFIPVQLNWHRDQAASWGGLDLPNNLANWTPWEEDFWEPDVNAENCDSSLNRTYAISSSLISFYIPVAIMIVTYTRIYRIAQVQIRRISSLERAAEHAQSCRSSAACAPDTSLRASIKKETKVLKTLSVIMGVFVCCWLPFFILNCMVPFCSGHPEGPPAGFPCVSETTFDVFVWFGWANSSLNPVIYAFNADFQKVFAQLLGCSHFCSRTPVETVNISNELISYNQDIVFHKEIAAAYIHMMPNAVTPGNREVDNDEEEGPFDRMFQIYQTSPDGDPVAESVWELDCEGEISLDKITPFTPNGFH
Outline: as §1

[9] = biological target: D1R (Homo sapiens, UniProt P21728); assay: PDSP radioligand binding, D1; settings: for inhibition at 10 µM: read-out: Binding, D1: inhibition threshold class
Sequence of D1R (P21728 whole entry): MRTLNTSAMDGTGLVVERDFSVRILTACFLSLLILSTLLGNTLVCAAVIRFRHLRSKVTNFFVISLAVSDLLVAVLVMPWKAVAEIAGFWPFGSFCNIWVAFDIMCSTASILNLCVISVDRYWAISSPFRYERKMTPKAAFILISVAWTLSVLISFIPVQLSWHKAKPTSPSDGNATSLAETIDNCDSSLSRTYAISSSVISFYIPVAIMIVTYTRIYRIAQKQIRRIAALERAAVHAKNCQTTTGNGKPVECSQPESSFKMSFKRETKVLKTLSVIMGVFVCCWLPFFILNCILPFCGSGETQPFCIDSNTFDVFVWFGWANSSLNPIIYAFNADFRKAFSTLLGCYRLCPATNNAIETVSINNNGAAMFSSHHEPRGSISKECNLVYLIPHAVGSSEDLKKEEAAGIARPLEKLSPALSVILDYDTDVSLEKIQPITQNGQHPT
Outline: as §1

[10] = biological target: D2R (Homo sapiens, UniProt P14416); assay: PDSP radioligand binding, D2
Sequence of D2R (P14416 whole entry): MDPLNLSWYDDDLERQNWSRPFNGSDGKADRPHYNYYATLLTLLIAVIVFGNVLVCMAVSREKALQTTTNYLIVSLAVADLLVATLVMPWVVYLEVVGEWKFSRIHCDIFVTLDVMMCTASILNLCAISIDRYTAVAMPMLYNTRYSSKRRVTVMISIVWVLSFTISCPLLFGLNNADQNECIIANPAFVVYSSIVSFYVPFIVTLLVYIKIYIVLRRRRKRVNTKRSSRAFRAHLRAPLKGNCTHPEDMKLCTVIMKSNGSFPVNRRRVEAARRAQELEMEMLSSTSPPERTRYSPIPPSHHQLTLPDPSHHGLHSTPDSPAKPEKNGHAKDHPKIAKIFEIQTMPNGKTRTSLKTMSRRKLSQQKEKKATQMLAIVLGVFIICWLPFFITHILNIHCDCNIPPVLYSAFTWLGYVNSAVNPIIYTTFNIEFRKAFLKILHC
Outline: as §1

[11] = biological target: DAT (Homo sapiens, UniProt Q01959); assay: PDSP radioligand binding, DAT; settings: for Binding, DAT: inhibition threshold class: [3H]WIN35428, 10 μM concentration
Sequence of DAT (Q01959 whole entry, species assumed): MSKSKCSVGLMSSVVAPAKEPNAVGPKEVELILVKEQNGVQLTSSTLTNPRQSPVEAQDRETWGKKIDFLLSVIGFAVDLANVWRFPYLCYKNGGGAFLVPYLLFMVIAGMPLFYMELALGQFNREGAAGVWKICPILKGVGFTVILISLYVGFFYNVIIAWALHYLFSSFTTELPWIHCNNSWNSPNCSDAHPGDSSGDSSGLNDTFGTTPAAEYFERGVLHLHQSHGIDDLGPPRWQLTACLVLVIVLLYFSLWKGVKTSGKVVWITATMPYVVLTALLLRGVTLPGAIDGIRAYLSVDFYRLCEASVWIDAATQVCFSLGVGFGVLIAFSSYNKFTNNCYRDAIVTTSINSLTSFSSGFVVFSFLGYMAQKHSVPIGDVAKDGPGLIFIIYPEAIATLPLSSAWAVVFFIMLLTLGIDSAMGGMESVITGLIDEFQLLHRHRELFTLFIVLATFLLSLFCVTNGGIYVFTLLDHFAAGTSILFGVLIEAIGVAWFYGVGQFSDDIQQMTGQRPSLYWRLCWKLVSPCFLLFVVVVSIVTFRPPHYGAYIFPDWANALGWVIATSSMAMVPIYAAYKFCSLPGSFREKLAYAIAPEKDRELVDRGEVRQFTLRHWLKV

[12] = Configurational stability of separated enantiomers; assay type: physicochemical; settings: after chiral HPLC separation
[13] = biological target: T6, h5-HT7A (Homo sapiens, UniProt P34969); assay: HEK-5-HT7A / cAMP functional assay; assay type: cell-based; settings: agonist mode
T6 sequence (P34969 1-445 isoform P34969-2): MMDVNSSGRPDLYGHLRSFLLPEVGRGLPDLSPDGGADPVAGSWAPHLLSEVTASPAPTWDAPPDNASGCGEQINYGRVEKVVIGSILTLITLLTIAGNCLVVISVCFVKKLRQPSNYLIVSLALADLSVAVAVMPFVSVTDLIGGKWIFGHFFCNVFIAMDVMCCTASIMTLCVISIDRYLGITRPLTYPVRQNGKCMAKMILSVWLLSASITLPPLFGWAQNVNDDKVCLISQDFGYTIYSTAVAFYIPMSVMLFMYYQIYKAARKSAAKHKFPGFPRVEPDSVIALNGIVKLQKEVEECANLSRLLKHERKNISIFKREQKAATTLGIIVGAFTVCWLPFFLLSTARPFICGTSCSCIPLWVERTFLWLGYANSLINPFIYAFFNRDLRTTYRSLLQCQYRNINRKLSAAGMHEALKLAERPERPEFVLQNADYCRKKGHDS

[14] = biological target: 5-HT2BR (Homo sapiens, UniProt P41595); assay: PDSP radioligand binding, 5-HT2BR; settings: [3H]LSD
Sequence of 5-HT2BR (P41595 whole entry): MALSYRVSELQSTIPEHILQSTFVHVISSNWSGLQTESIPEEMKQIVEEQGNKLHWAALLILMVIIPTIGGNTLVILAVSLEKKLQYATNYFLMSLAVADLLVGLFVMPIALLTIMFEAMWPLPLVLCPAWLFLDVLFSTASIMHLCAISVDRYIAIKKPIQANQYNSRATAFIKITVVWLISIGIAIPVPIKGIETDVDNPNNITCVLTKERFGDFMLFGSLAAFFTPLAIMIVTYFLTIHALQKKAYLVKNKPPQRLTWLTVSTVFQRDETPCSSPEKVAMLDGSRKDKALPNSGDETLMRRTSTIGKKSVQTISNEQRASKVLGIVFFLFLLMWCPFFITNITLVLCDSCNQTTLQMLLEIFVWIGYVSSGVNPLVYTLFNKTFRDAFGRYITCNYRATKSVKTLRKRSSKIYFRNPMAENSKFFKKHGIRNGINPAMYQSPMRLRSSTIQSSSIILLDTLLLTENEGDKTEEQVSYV
Outline: as §1

[15] = biological target: T5, 5-HT7R; assay: GPCR Tango assay, β-arrestin recruitment; assay type: cell-based
[16] = biological target: 5-HT2AR (Homo sapiens, UniProt P28223); assay: PDSP radioligand binding, 5-HT2AR; settings: [3H]Ketanserin
Sequence of 5-HT2AR (P28223 whole entry): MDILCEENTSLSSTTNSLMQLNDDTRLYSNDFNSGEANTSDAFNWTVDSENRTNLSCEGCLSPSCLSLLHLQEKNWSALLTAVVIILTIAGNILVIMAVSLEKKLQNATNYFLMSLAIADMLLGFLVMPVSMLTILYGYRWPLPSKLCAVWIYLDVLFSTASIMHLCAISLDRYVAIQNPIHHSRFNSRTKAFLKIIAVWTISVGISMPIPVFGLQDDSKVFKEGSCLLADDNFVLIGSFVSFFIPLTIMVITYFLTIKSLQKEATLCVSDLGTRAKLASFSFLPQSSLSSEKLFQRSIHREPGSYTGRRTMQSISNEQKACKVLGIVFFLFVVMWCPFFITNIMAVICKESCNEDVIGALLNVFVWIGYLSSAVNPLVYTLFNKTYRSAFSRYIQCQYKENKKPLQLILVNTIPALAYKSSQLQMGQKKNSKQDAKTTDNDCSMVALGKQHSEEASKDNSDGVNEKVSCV
Outline: as §1

[17] = biological target: T3, 5-HT1AR; settings: read-out: Binding affinity constant Ki, 5-HT1AR; cited from earlier work
[18] = biological target: T6, h5-HT7A; settings: cited from earlier work
[19] = biological target: T5, 5-HT7R; settings: cited from earlier work
[20] = biological target: T5, 5-HT7R; settings: read-out: Binding affinity constant Ki, 5-HT7R; Table 1; cited from earlier work
[21] = biological target: T4, SERT; settings: 10 μM concentration; cited from earlier work
[22] = Binding affinity constant Ki, 5-HT1AR
[23] = mean ± SEM, min 3 assays in triplicate
[24] = [3H]SCH23390, 10 μM concentration

## CCOC(=O)C1(CCN2CCc3ccccc3C2)Cc2cc(Cl)ccc2C1=O (stereo not drawn) [Compound 3, ethyl 5-chloro-2-(2-(3,4-dihydroisoquinolin-2(1H)-yl)ethyl)-1-oxo-2,3-dihydro-1H-indene-2-carboxylate]
[1]
  Ki: 885 nM
[2]
  Binding, NET: inhibition threshold class: MT (Missed threshold of 50% inhibition at 10 μM concentration)
[3]; read-out: Binding, D4: inhibition threshold class
  inhibition at 10 µM: < 50%
[4]
  Ki: 134 nM
[5]; [22]
  Ki: 52 nM
[6]
  Binding, SERT: inhibition threshold class: MT (Missed threshold of 50% inhibition at 10 μM concentration)
[7]
  Ki: 3.39 nM
[8]
  inhibition at 10 µM: < 50%
[9]
  inhibition at 10 µM: < 50%
[10]
  Ki: 747 nM
[11]
  Binding, DAT: inhibition threshold class: MT (Missed threshold of 50% inhibition at 10 μM concentration)

## CC1(CCN2CCc3ccccc3C2)Cc2cc(Cl)ccc2C1=O (single isomer, unassigned; (-)) [Compound 2a, (−)-5-chloro-2-(2-(3,4-dihydroisoquinolin-2(1H)-yl)ethyl)-2-methyl-2,3-dihydro-1H-inden-1-one]
[1]; 10 μM concentration
  Binding, 5-HT2CR: inhibition threshold class: MT (Missed threshold of 50% inhibition at 10 μM concentration)
[2]
  Binding, NET: inhibition threshold class: MT (Missed threshold of 50% inhibition at 10 μM concentration)
[12]
  Racemization of separated enantiomers: No racemization
[3]; [3H]N-Methylspiperone, mean ± SEM, min 3 assays in triplicate
  Binding affinity constant pKi ± SEM, D4: 6.34 ± 0.07
[3]; read-out: Binding affinity constant Ki, D4, [3H]N-Methylspiperone
  Ki: 457 nM
[4]; 10 μM concentration
  Binding, D3: inhibition threshold class: MT (Missed threshold of 50% inhibition at 10 μM concentration)
[5]; [23]
  Binding affinity constant pKi ± SEM, 5-HT1AR: 7.06±0.07
[5]; read-out: Binding affinity constant Ki, 5-HT1AR
  Ki: 86.3 nM
[6]
  Binding, SERT: inhibition threshold class: MT (Missed threshold of 50% inhibition at 10 μM concentration)
[7]
  Selectivity for 5-HT7R over 5-HT1AR: ~72 fold
[7]; Table 1, [3H]LSD, mean ± SEM, min 3 assays in triplicate
  Binding affinity constant pKi ± SEM, 5-HT7R: 8.94 ± 0.06
[7]; Table 3
  5-HT7 Receptor Binding pKi: 8.7 ± 0.1
[7]; read-out: 5-HT7 Receptor Binding Ki, Table 3
  Ki: 2.4 nM
[7]; read-out: Binding affinity constant Ki, 5-HT7R, Table 1, [3H]LSD
  Ki: 1.2 nM
[13]
  cAMP Hill: 1.3± 0.2
  cAMP pEC50: 6.9±0.3
[13]; normalized to maximal serotonin effect
  cAMP Emax %: 82.8 ± 2.6%
[13]; read-out: cAMP EC50
  EC50: 126 nM
[8]; [24]
  Binding, D5: inhibition threshold class: MT (Missed threshold of 50% inhibition at 10 μM concentration)
[14]; [23]
  Binding affinity constant pKi ± SEM, 5-HT2BR: 6.48 ± 0.04
[14]; read-out: Binding affinity constant Ki, 5-HT2BR
  Ki: 329 nM
[9]; [24]
  Binding, D1: inhibition threshold class: MT (Missed threshold of 50% inhibition at 10 μM concentration)
[10]; 10 μM concentration
  Binding, D2: inhibition threshold class: MT (Missed threshold of 50% inhibition at 10 μM concentration)
[11]
  Binding, DAT: inhibition threshold class: MT (Missed threshold of 50% inhibition at 10 μM concentration)
[15]; agonist mode, Tango
  β-arrestin Emax %: 78.7 ± 5.7%
  β-arrestin Hill: 1.2 ± 0.1
  β-arrestin pEC50: 8.4 ± 0.1
[15]; read-out: β-arrestin EC50, agonist mode, Tango
  EC50: 3.98 nM
[15]; relative to 5-HT
  Times higher activity than 5-HT in the β-arrestin pathway: over 31 times
[16]; [23]
  Binding affinity constant pKi ± SEM, 5-HT2AR: 6.08 ± 0.06
[16]; read-out: Binding affinity constant Ki, 5-HT2AR
  Ki: 834 nM

## Clc1ccc(-c2n[nH]c3c2CCNCC3)cc1 [Compound 7, 3-(4-chlorophenyl)-1,4,5,6,7,8-hexahydropyrazolo[3,4-d]azepine]
[17]
  Ki: > 10000 nM
[18]
  cAMP Emax %: 94.7%
  cAMP pEC50: 5.1±0.1
[18]; read-out: cAMP EC50
  EC50: 7790 nM
[19]
  β-arrestin Emax %: 62.7%
  β-arrestin pEC50: 6.8±0.2

## CC1(CCN2CCc3ccccc3C2)Cc2cc(Cl)ccc2C1=O (stereo not drawn) [Compound 2, 5-chloro-2-(2-(3,4-dihydroisoquinolin-2(1H)-yl)ethyl)-2-methyl-2,3-dihydro-1H-inden-1-one]
[1]; Binding affinity constant Ki, 5-HT2CR, [3H]Mesulergine
  Ki: 1740 nM
[2]; read-out: Binding, NET: inhibition threshold class
  inhibition at 10 µM: < 50%
[3]; Binding affinity constant Ki, D4, [3H]N-Methylspiperone
  Ki: 1220 nM
[4]
  Ki: 185 nM
[5]; [22]
  Ki: 1720 nM
[6]; read-out: Binding, SERT: inhibition threshold class
  inhibition at 10 µM: < 50%
[7]
  Fold higher affinity at the 5-HT7R than clozapine: 2 fold
  Fold lower affinity at the 5-HT7R than AS 19: about 4 fold
  Ki: 2.24 nM
[8]
  inhibition at 10 µM: < 50%
[14]; Binding affinity constant Ki, 5-HT2BR
  Ki: 174 nM
[9]
  inhibition at 10 µM: < 50%
[10]
  Ki: 1230 nM
[11]; read-out: Binding, DAT: inhibition threshold class
  inhibition at 10 µM: < 50%
[16]; Binding affinity constant Ki, 5-HT2AR
  Ki: 904 nM

## Cc1nn(C)c(C)c1-c1cccc2c1CC[C@H](N(C)C)C2 [AS-19]
[17]
  Ki: 89.7 nM
[20]
  Ki: 0.6 nM

## O=C1c2ccc(Cl)cc2CC1CCN1CCc2ccccc2C1 (stereo not drawn) [Compound 1c, 5-chloro-2-(2-(3,4-dihydroisoquinolin-2(1H)-yl)ethyl)-2,3-dihydro-1H-inden-1-one]
[12]
  Racemization of separated enantiomers: racemizes readily; also recorded: quickly reverted to the racemic mixture in a matter of hours
[21]
  Binding, SERT: inhibition threshold class: MT (Missed threshold of 50% inhibition at 10 μM concentration)

## NCCc1c[nH]c2ccc(O)cc12 [Compound 5-HT, Serotonin, reference compound]
[13]
  cAMP Hill: 1.0±0.1
[15]; agonist mode, Tango
  β-arrestin Hill: 3.4±0.4
